Active and inactive are the calls of the source. No cut-off for these calls is given here.
Tests used:
SK-N-MC [1] = test: Cytotoxicity against human SK-N-MC cells at 1 uM after 6 hrs by MTT test; format: functional, cell-based
Summary of the method: (§1)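 MTT viability test: SK-N-MC cells held 6 h with compound (1–10 µM) or vehicle. MTT (5 mg/ml stock) added for 3 h, cells washed in PBS, formazan dissolved in 0.1 N HCl in isopropanol, absorbance read at 570 nm. Viability given relative to control.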

[2] = target: Histamine H1 receptor (Cavia porcellus) (UniProt P31389); test: Antagonist activity at histamine H1 receptor in guinea pig terminal ileum; format: functional, tissue-based
Histamine H1 receptor (Cavia porcellus), sequence (P31389 whole entry): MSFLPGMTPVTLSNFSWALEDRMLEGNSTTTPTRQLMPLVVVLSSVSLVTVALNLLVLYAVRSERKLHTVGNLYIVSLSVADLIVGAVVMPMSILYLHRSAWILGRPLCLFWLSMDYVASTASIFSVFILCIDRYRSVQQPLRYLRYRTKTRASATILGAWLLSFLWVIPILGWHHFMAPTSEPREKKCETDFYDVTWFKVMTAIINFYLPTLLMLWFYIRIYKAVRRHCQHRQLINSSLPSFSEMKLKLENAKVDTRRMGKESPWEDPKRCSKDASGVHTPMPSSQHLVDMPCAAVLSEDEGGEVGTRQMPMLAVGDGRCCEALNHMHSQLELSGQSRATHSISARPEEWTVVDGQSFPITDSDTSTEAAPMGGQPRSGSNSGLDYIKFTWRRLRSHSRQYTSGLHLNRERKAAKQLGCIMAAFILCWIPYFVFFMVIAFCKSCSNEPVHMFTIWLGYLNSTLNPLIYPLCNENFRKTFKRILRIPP
Summary of the method: (§2)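 Guinea-pig (250–350 g) terminal ileum (H1) suspended isometrically in Krebs–Henseleit at 37 °C, aerated 95% O2–5% CO2. Cumulative histamine curves (1 nM to 1 µM) run without and with compound up to 10 µM. pKB (apparent pA2) from Furchgott's equation; pD2′ from Van Rossum's equation when antagonism was non-surmountable.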

Histamine H4 receptor [3] = target: T1, Histamine H4 receptor (Homo sapiens, UniProt Q9H3N8); test: Displacement of [3H]histamine from human histamine H4 receptor expressed in SK-N-MC cells
T1 sequence (Q9H3N8 whole entry): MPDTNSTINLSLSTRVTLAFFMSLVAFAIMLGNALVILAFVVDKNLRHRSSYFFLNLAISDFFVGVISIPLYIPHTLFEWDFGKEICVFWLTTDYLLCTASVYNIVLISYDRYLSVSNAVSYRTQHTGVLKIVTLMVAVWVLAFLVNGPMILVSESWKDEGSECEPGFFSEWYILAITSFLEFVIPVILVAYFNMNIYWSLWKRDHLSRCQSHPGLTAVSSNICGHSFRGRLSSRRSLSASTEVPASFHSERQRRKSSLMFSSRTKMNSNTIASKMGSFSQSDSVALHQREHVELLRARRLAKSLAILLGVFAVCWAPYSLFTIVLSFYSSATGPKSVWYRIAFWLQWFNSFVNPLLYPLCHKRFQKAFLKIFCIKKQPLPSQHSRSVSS

Histamine H3 receptor [4] = target: T2, Histamine H3 receptor (Homo sapiens, UniProt Q9Y5N1); test: Antagonist activity at human histamine H3 receptor expressed in SK-N-MC cells by CRE-mediated beta-galactosidase reporter gene assay administered 10 mins before (R)-alpha-methylhistamine challenge after 6 hrs; format: functional, cell-based
T2 sequence (Q9Y5N1 whole entry): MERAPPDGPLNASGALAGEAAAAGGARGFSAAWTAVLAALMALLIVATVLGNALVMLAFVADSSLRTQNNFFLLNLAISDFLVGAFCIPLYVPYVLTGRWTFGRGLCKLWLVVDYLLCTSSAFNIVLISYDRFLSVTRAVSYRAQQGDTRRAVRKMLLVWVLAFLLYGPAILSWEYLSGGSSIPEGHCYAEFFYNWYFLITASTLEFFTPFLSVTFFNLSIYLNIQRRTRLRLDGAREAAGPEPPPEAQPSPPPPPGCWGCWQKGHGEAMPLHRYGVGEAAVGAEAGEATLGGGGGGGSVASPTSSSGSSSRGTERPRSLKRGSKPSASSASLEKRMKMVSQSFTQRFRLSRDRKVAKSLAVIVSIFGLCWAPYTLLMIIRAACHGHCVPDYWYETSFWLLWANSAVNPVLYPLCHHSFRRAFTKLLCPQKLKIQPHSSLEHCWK
Summary of the method: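 SK-N-MC cells stably carrying human H3 and a β-galactosidase reporter. Compound added to medium, forskolin 5 min later, then (R)-α-methylhistamine 10 min after compound; 6 h at 37 °C. Cells lysed in phosphate assay buffer (pH 8) with 0.5% Triton and 40 mM β-mercaptoethanol; β-galactosidase read at 570 nm. Means of 4–6 experiments.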

[5] = target: Histamine H2 receptor (Cavia porcellus) (UniProt P47747); test: Antagonist activity at histamine H2 receptor in guinea pig atrium assessed as changes in rate of spontaneous beat at upto 10 uM; format: functional, tissue-based; settings: Cardiac atrium
Histamine H2 receptor (Cavia porcellus), sequence (P47747 whole entry): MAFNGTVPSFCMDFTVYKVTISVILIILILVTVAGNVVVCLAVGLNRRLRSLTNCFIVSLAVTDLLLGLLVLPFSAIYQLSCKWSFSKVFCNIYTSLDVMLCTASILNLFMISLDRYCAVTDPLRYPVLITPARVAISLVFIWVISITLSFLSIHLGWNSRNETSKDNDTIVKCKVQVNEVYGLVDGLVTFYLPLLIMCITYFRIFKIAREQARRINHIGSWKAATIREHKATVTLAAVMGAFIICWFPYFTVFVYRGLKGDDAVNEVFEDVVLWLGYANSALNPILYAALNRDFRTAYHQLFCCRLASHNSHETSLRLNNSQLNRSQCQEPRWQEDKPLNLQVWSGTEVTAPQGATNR
Summary of the method: (§3)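 Guinea-pig atria (H2) in Ringer–Locke at 31 °C (mM: NaCl 154.0, KCl 5.6, CaCl2 1.08, NaHCO3 5.95, glucose 11.1), gassed 95% O2–5% CO2. Spontaneous beating rate recorded by cardiotachograph. Cumulative dimaprit curves (0.1–100 µM) run without and with compound up to 10 µM. Affinity given as pKB by Furchgott, or as pD2′ by Van Rossum if non-surmountable.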

[6] = target: T3, Acetylcholinesterase (Rattus norvegicus) (UniProt P37136); test: Inhibition of acetylcholinesterase in Wistar rat brain homogenate at upto 10 uM by Ellman's method; format: tissue-based
T3 sequence (whole entry): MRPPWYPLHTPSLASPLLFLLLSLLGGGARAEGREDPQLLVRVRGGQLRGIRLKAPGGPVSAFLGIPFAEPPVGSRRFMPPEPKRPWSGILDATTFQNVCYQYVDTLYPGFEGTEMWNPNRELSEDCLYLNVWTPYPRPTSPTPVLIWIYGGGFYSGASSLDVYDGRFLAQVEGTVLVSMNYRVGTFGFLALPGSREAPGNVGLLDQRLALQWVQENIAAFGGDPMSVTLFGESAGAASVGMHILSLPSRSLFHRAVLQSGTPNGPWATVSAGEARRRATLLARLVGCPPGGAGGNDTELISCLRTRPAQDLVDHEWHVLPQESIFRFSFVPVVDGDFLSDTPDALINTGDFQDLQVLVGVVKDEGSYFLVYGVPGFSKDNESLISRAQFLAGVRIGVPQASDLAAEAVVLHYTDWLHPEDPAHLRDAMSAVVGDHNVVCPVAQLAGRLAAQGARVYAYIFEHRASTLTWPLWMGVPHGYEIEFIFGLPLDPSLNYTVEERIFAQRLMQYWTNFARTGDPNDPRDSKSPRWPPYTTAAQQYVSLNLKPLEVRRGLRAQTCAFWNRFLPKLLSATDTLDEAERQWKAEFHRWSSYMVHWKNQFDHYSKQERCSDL

SK-N-MC [7] = test: Cytotoxicity against human SK-N-MC cells at 10 uM after 6 hrs by MTT test; format: functional, cell-based; summary of the method: as §1
Histamine H3 receptor [8] = target: Histamine H3 receptor (Rattus norvegicus, UniProt Q9QYN8); test: Displacement of [3H]RAMHA from histamine H3 receptor in Wistar rat brain membrane; format: cell membranes
Histamine H3 receptor (Rattus norvegicus, UniProt Q9QYN8), sequence (Q9QYN8 whole entry): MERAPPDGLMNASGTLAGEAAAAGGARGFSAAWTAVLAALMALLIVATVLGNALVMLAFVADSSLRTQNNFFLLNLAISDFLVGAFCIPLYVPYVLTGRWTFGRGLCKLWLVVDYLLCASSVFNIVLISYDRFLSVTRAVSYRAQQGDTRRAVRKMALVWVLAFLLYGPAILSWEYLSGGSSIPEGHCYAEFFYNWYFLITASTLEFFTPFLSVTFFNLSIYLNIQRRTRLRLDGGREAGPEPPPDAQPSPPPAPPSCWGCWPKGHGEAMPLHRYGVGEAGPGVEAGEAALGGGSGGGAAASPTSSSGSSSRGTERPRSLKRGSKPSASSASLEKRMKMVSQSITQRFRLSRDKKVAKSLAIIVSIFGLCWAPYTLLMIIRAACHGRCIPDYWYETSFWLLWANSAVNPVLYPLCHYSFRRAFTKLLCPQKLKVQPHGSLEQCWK
Summary of the method: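 Membranes from male Wistar rat brain (150–200 g) incubated 45 min with 0.5 nM [3H]RAMHA and compound (0.03 nM to 10 µM) in 50 mM Tris–HCl pH 7.4, 50 mM NaCl, 0.5 mM EDTA. Vacuum filtration, two ice-cold buffer rinses. Nonspecific binding set with 10 µM thioperamide. pKi by Cheng–Prusoff.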

[9] = target: Histamine H2 receptor (Cavia porcellus) (UniProt P47747); test: Antagonist activity at histamine H2 receptor in guinea pig atrium assessed as changes in rate of spontaneous beat at upto 1 uM; format: functional, tissue-based; settings: Cardiac atrium; summary of the method: as §3
Histamine H3 receptor [10] = target: T2, Histamine H3 receptor; test: Displacement of [3H]RAMHA from human histamine H3 receptor expressed in SK-N-MC cells; format: cell-based
Summary of the method: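 SK-N-MC membranes bearing human H3 incubated 60 min at room temperature with 0.5 nM [3H]-(R)-α-methylhistamine and competitor (0.01 nM to 10 µM). Rapid filtration, two washes in ice-cold 50 mM Tris–HCl/5 mM EDTA. Nonspecific binding with 10 µM histamine. pKi via Cheng–Prusoff; means of 4–6 experiments.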

[11] = target: T3, Acetylcholinesterase (Rattus norvegicus); test: Inhibition of acetylcholinesterase in Wistar rat brain homogenate at upto 1 to 100 uM by Ellman's method; format: tissue-based
Summary of the method: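 Male Wistar rat (150–200 g) brain homogenate in 0.1 M phosphate buffer (pH 8.0) with DTNB (5 mM) and compound at 1–100 µM. Reaction started at 37 °C by adding acetylthiocholine (75 mM solution) and stopped after 15 min with 4% formalin. 5-Thio-2-nitrobenzoate absorbance at 412 nm. Percent inhibition versus control; reported as pIC50.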

Histamine H4 receptor [12] = target: T1, Histamine H4 receptor; test: Displacement of [3H]histamine from human histamine H4 receptor expressed in SK-N-MC cells at upto 10 uM
[13] = target: Histamine H3 receptor (Cavia porcellus) (UniProt Q9JI35); test: Antagonist activity at histamine H3 receptor in electrically-stimulated guinea pig ileum assessed as inhibition of (R)-alpha-methylhistamine-induced twitch contraction in presence of 1 uM mepyramine; format: functional, tissue-based
Histamine H3 receptor (Cavia porcellus), sequence (Q9JI35 whole entry): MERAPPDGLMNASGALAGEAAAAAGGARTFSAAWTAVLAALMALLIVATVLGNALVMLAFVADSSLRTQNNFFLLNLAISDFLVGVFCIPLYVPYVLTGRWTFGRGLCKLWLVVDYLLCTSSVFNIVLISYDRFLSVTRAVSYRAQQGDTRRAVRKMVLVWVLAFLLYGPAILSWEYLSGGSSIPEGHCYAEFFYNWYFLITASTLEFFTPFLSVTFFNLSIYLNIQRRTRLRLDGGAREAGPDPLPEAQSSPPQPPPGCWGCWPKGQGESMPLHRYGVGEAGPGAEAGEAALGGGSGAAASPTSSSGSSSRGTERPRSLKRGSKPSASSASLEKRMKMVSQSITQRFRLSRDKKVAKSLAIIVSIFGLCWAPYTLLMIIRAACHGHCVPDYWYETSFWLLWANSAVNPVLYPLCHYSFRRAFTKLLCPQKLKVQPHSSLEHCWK
Summary of the method: (§4)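 Guinea-pig ileum, electrically stimulated (0.1 Hz, 1 ms, submaximal voltage). Twitch inhibition by cumulative (R)-α-methylhistamine (1 nM to 1 µM) with 1 µM mepyramine present. Compounds tested at 1 nM to 30 µM. Potency as pKB from Furchgott's equation, or as pD2′ (Van Rossum) for non-surmountable antagonism.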

Acetylcholinesterase = target: T4, Acetylcholinesterase (Rattus norvegicus, UniProt P37136); test: Inhibition of acetylcholinesterase in Wistar rat brain homogenate by Ellman's method; format: tissue-based
T4 sequence (P37136 whole entry): T3 sequence (whole entry)

[14] = target: Histamine H1 receptor (Cavia porcellus) (UniProt P31389); test: Antagonist activity at histamine H1 receptor in guinea pig terminal ileum at upto 10 uM; format: functional, tissue-based; summary of the method: as §2
[15] = target: Histamine H2 receptor (Cavia porcellus) (UniProt P47747); test: Antagonist activity at histamine H2 receptor in guinea pig atrium assessed as changes in rate of spontaneous beat at upto 0.1 uM; format: functional, tissue-based; settings: Cardiac atrium; summary of the method: as §3
[16] = target: Histamine H3 receptor (Cavia porcellus) (UniProt Q9JI35); test: Antagonist activity at histamine H3 receptor in electrically-stimulated guinea pig ileum assessed as inhibition of (R)-alpha-methylhistamine-induced twitch contraction at upto 1 uM in presence of 1 uM mepyramine; format: functional, tissue-based; summary of the method: as §4
[17] = target: Histamine H1 receptor (Cavia porcellus) (UniProt P31389); test: Antagonist activity at histamine H1 receptor in guinea pig terminal ileum at upto 1 uM; format: functional, tissue-based; summary of the method: as §2
[18] = target: Histamine H2 receptor (Cavia porcellus) (UniProt P47747); test: Antagonist activity at histamine H2 receptor in guinea pig atrium assessed as changes in rate of spontaneous beat at upto 3 uM; format: functional, tissue-based; settings: Cardiac atrium; summary of the method: as §3

Compound	Activity (SK-N-MC [1])	pD2 [2]	Ki (Histamine H4 receptor [3]) [nM]	pKb (Histamine H3 receptor [4])	Activity [5]	Activity [6]	Activity (SK-N-MC [7])	Ki (Histamine H3 receptor [8]) [nM]	pKb [2]	Activity [9]	Ki (Histamine H3 receptor [10]) [nM]	inhibition [11] [%]	Activity (Histamine H4 receptor [12])	pKb [13]	IC50 (Acetylcholinesterase) [nM]	Activity [14]	Activity [15]	Activity [16]	Activity [17]	Activity [18]
CC1CC(C)CN(Cc2ccc(-c3ccc(CN4CC(C)CC(C)C4)cc3)cc2)C1 (stereo unspecified)	Not toxic	5.08	13800	6.19	inactive	inactive	Not toxic	–	–	–	–	–	–	–	–	–	–	–	–	–
CCCN(CCC)Cc1ccc(-c2ccc(CC(=O)N3CCCCC3)cc2)cc1	Not toxic	–	–	6.96	–	–	Not toxic	178	5.44	inactive	251	65	inactive	7.24	10500	–	–	–	–	–
c1cc(-c2ccc(CN3CCCCC3)cc2)ccc1CNC1CCCCC1	Not toxic	–	–	8.03	–	–	Not toxic	–	–	inactive	–	73	inactive	7.59	5750	inactive	–	–	–	–
CCCN(CCC)Cc1ccc(-c2ccc(CCN3CCCCC3)cc2)cc1	Not toxic	–	–	8.82	–	–	Not toxic	10.7	–	inactive	3.89	80	inactive	7.98	6760	inactive	–	–	–	–
CN(Cc1ccc(-c2ccc(CN(C)C3CCCCC3)cc2)cc1)C1CCCCC1	Not toxic	5.24	6460	7.27	–	–	Not toxic	–	–	inactive	–	57	–	7.45	1660	–	–	–	–	–
c1cc(-c2ccc(CN3CCCCC3)cc2)ccc1CCN1CCCCC1	Not toxic	–	–	9.28	–	–	Not toxic	8.32	–	inactive	2	91	inactive	8.73	1100	inactive	–	–	–	–
CN(Cc1ccccc1)Cc1ccc(-c2ccc(CN3CCCCC3)cc2)cc1	Not toxic	4.75	–	7.98	–	–	Not toxic	14.1	–	–	6.76	79	inactive	7.34	3160	–	inactive	–	–	–
CC(=O)N1CCN(Cc2ccc(-c3ccc(CN4CCN(C(C)=O)CC4)cc3)cc2)CC1	Not toxic	4.81	–	6.7	inactive	inactive	Not toxic	–	–	–	–	–	inactive	–	–	–	–	inactive	–	–
N#Cc1ccc(OCc2ccc(-c3ccc(CN4CCCCC4)cc3)cc2)cc1	Not toxic	–	–	7.27	–	inactive	Not toxic	70.8	–	inactive	75.9	–	inactive	7.27	–	inactive	–	–	–	–
CCCCCNCc1ccc(-c2ccc(CNCCCCC)cc2)cc1	Not toxic	–	6460	6.51	–	inactive	Not toxic	–	–	inactive	–	–	–	–	–	–	–	inactive	inactive	–
CCCN(CCC)C(=O)Cc1ccc(-c2ccc(CN3CCCCC3)cc2)cc1	Not toxic	–	–	8.16	–	–	Not toxic	53.7	5.44	inactive	8.51	80	inactive	8	11200	–	–	–	–	–
CC1CC(C)CN(Cc2ccc(-c3ccc(CN4CCCCC4)cc3)cc2)C1 (stereo unspecified)	Not toxic	–	–	8.48	–	–	Not toxic	2.4	6.15	–	0.871	91	inactive	9.02	2400	–	–	–	–	inactive
c1cc(-c2ccc(CN3CCCCC3)cc2)ccc1CN1CCCCC1	Not toxic	4.84	25100	8.77	inactive	–	Not toxic	–	–	–	3.39	82	–	8.58	5890	–	–	–	–	–
c1cc(-c2ccc(CNC3CCCCC3)cc2)ccc1CNC1CCCCC1	Not toxic	–	–	6.54	–	–	Not toxic	–	–	inactive	–	70	inactive	5.82	5130	–	–	–	inactive	–
CC1CCN(CCc2ccc(-c3ccc(CCN4CCC(C)CC4)cc3)cc2)CC1	Not toxic	–	–	8.17	–	inactive	Not toxic	55	5.85	–	16.6	–	inactive	7.43	–	–	inactive	–	–	–
CN(C)Cc1ccc(-c2ccc(CN3CCCCC3)cc2)cc1	Not toxic	–	–	8.92	–	inactive	Not toxic	1.32	–	–	2.19	–	inactive	9.05	–	inactive	–	–	–	inactive
